Reference: ChEMBL document CHEMBL1138520, “Molecular and conformational determinants of pituitary adenylate cyclase-activating polypeptide (PACAP) for activation of the PAC1 receptor” (J Med Chem, 2009)
Active and inactive are the calls of the source. The rule behind the calls is not given here. Where a SMILES comes first, the peptide text is derived from it. [ ]: non-standard residue; d: D form. ξ: configuration not given here. ξDisc = O=C(O)C1NCc2ccccc21

What was measured:
[1] = biological target: T1, Pituitary adenylate cyclase-activating polypeptide type I receptor (Homo sapiens, UniProt P41586); test: Displacement of [125I]Ac-PACAP27 from human recombinant PAC1 receptor expressed in CHO cells by gamma- counter; type: cell-based
Target sequence in this assay (P41586 whole entry): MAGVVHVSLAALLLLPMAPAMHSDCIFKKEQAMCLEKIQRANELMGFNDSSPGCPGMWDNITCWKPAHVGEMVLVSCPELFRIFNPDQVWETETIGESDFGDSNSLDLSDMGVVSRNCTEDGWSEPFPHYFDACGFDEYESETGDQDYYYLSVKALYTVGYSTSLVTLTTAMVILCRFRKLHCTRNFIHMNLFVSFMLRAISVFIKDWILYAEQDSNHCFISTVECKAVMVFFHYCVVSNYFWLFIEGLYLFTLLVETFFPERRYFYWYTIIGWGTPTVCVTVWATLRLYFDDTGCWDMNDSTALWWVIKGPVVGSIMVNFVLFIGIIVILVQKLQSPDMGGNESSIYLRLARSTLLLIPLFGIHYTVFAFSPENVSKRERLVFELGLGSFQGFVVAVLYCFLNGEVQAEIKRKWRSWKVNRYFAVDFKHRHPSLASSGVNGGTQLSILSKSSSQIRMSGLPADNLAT

[2] = biological target: T1, Pituitary adenylate cyclase-activating polypeptide type I receptor; test: Agonist activity at human recombinant PAC1 receptor expressed in CHO cells assessed as PACAP38-induced calcium mobilization at 1 uM by FLIPR assay relative to PACAP38; type: functional, cell-based
Target sequence in this assay (P41586 21-468 limits assumed): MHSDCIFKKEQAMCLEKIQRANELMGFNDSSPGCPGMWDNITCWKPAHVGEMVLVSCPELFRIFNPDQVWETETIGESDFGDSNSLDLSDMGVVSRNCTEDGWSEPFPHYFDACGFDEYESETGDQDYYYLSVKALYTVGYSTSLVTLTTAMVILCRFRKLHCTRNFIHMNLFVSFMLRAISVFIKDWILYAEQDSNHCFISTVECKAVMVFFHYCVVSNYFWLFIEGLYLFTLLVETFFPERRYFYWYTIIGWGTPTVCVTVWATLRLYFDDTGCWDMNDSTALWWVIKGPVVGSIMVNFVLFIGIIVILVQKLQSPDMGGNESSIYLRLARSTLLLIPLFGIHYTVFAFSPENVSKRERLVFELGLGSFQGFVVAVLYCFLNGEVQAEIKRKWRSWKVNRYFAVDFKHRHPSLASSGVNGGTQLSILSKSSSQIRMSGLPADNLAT

[3] = biological target: T1, Pituitary adenylate cyclase-activating polypeptide type I receptor; test: Agonist activity at human recombinant PAC1 receptor expressed in CHO cells assessed as PACAP38-induced calcium mobilization at 1 uM by FLIPR assay; type: functional, cell-based
Target sequence in this assay (P41586 whole entry): as the sequence (P41586 whole entry) above

[4] = biological target: T1, Pituitary adenylate cyclase-activating polypeptide type I receptor; test: Agonist activity at human recombinant PAC1 receptor expressed in CHO cells assessed as PACAP38-induced calcium mobilization by FLIPR assay relative to PACAP38; type: functional, cell-based
Method in brief: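 CHO cells stably expressing recombinant human PAC1, plated 24 h before assay, loaded with fluo-4 AM for 60 min at 37 °C in the dark, then rinsed into HBSS for 15 min at 37 °C. Peptide was added 18 s into a 150 s read (ex 480/em 525 nm), at final concentrations of 1 × 10-12 to 1 × 10^-5 M. Response was normalised to 1 × 10^-5 M PACAP38 on each plate. EC50 and efficacy came from nonlinear regression; 4-10 independent assays in duplicate.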
Target sequence in this assay (P41586 21-468 limits assumed): as the sequence (P41586 21-468 limits assumed) above

[5] = biological target: T1, Pituitary adenylate cyclase-activating polypeptide type I receptor; test: Agonist activity at human recombinant PAC1 receptor expressed in CHO cells assessed as PACAP38-induced calcium mobilization by FLIPR assay; type: functional, cell-based
Method in brief: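 CHO cells stably expressing recombinant human PAC1, plated 24 h before assay, loaded with fluo-4 AM for 60 min at 37 °C in the dark, then rinsed into HBSS for 15 min at 37 °C. EC50 and efficacy came from nonlinear regression; 4-10 independent assays in duplicate.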
Target sequence in this assay (P41586 whole entry): as the sequence (P41586 whole entry) above

SMILES	IC50 [1] [nM]	Emax [2]	EC50 [3]	Emax [4] [%]	EC50 [5] [nM]
CC[C@H](C)[C@H](NC(=O)CNC(=O)[C@H](CC(=O)O)NC(=O)[C@H](CO)NC(=O)[C@@H](N)Cc1cnc[nH]1)C(=O)N1Cc2ccccc2C1C(=O)N[C@H](C(=O)N[C@@H](CC(=O)O)C(=O)N[C@@H](CO)C(=O)N[C@@H](Cc1ccc(O)cc1)C(=O)N[C@@H](CO)C(=O)N[C@@H](CCCNC(=N)N)C(=O)N[C@@H](Cc1ccc(O)cc1)C(=O)N[C@@H](CCCNC(=N)N)C(=O)N[C@@H](CCCCN)C(=O)N[C@@H](CCC(N)=O)C(=O)N[C@@H](CCSC)C(=O)N[C@@H](C)C(=O)N[C@H](C(=O)N[C@@H](CCCCN)C(=O)N[C@@H](CCCCN)C(=O)N[C@@H](Cc1ccc(O)cc1)C(=O)N[C@@H](CC(C)C)C(=O)N[C@@H](C)C(=O)N[C@@H](C)C(=O)N[C@H](C(=O)N[C@@H](CC(C)C)C(=O)NCC(=O)N[C@@H](CCCCN)C(=O)N[C@@H](CCCNC(=N)N)C(=O)N[C@@H](Cc1ccc(O)cc1)C(=O)N[C@@H](CCCCN)C(=O)N[C@@H](CCC(N)=O)C(=O)N[C@@H](CCCNC(=N)N)C(=O)N[C@H](C(=O)N[C@@H](CCCCN)C(=O)N[C@@H](CC(N)=O)C(=O)N[C@@H](CCCCN)C(N)=O)C(C)C)C(C)C)C(C)C)[C@@H](C)O (stereo partly drawn) (H-HSDGI[ξDisc]TDSYSRYRKQMAVKKYLAAVLGKRYKQRVKNK-NH2)	1750	inactive	Not Active		
CC[C@H](C)[C@H](NC(=O)CNC(=O)[C@H](CC(=O)O)NC(=O)[C@H]1CCCN1C(=O)[C@@H](N)Cc1cnc[nH]1)C(=O)N[C@@H](Cc1ccccc1)C(=O)N[C@H](C(=O)N[C@@H](CC(=O)O)C(=O)N[C@@H](CO)C(=O)N[C@@H](Cc1ccc(O)cc1)C(=O)N[C@@H](CO)C(=O)N[C@@H](CCCNC(=N)N)C(=O)N[C@@H](Cc1ccc(O)cc1)C(=O)N[C@@H](CCCNC(=N)N)C(=O)N[C@@H](CCCCN)C(=O)N[C@@H](CCC(N)=O)C(=O)N[C@@H](CCSC)C(=O)N[C@@H](C)C(=O)N[C@H](C(=O)N[C@@H](CCCCN)C(=O)N[C@@H](CCCCN)C(=O)N[C@@H](Cc1ccc(O)cc1)C(=O)N[C@@H](CC(C)C)C(=O)N[C@@H](C)C(=O)N[C@@H](C)C(=O)N[C@H](C(=O)N[C@@H](CC(C)C)C(N)=O)C(C)C)C(C)C)[C@@H](C)O	268	inactive	Not Active		
CC[C@H](C)[C@H](NC(=O)CNC(=O)[C@H](CC(=O)O)NC(=O)[C@H](CO)NC(=O)[C@@H](N)Cc1cnc[nH]1)C(=O)N(C)[C@@H](Cc1ccccc1)C(=O)N[C@H](C(=O)N[C@@H](CC(=O)O)C(=O)N[C@@H](CO)C(=O)N[C@@H](Cc1ccc(O)cc1)C(=O)N[C@@H](CO)C(=O)N[C@@H](CCCNC(=N)N)C(=O)N[C@@H](Cc1ccc(O)cc1)C(=O)N[C@@H](CCCNC(=N)N)C(=O)N[C@@H](CCCCN)C(=O)N[C@@H](CCC(N)=O)C(=O)N[C@@H](CCSC)C(=O)N[C@@H](C)C(=O)N[C@H](C(=O)N[C@@H](CCCCN)C(=O)N[C@@H](CCCCN)C(=O)N[C@@H](Cc1ccc(O)cc1)C(=O)N[C@@H](CC(C)C)C(=O)N[C@@H](C)C(=O)N[C@@H](C)C(=O)N[C@H](C(=O)N[C@@H](CC(C)C)C(N)=O)C(C)C)C(C)C)[C@@H](C)O	3150	inactive	Not Active		
CC[C@H](C)[C@H](NC(=O)CNC(=O)[C@H](CC(=O)O)NC(=O)[C@H](CO)NC(=O)[C@@H](N)Cc1cnc[nH]1)C(=O)N[C@@H](Cc1ccccc1)C(=O)N[C@@H](C)C(=O)N[C@@H](CC(=O)O)C(=O)N[C@@H](CO)C(=O)N[C@@H](Cc1ccc(O)cc1)C(=O)N[C@@H](CO)C(=O)N[C@@H](CCCNC(=N)N)C(=O)N[C@@H](Cc1ccc(O)cc1)C(=O)N[C@@H](CCCNC(=N)N)C(=O)N[C@@H](CCCCN)C(=O)N[C@@H](CCC(N)=O)C(=O)N[C@@H](CCSC)C(=O)N[C@@H](C)C(=O)N[C@H](C(=O)N[C@@H](CCCCN)C(=O)N[C@@H](CCCCN)C(=O)N[C@@H](Cc1ccc(O)cc1)C(=O)N[C@@H](CC(C)C)C(=O)N[C@@H](C)C(=O)N[C@@H](C)C(=O)N[C@H](C(=O)N[C@@H](CC(C)C)C(=O)NCC(=O)N[C@@H](CCCCN)C(=O)N[C@@H](CCCNC(=N)N)C(=O)N[C@@H](Cc1ccc(O)cc1)C(=O)N[C@@H](CCCCN)C(=O)N[C@@H](CCC(N)=O)C(=O)N[C@@H](CCCNC(=N)N)C(=O)N[C@H](C(=O)N[C@@H](CCCCN)C(=O)N[C@@H](CC(N)=O)C(=O)N[C@@H](CCCCN)C(N)=O)C(C)C)C(C)C)C(C)C (H-HSDGIFADSYSRYRKQMAVKKYLAAVLGKRYKQRVKNK-NH2)	4			101	0.8
CC[C@H](C)[C@H](NC(=O)CNC(=O)[C@H](CC(=O)O)NC(=O)[C@H](C)NC(=O)[C@@H](N)Cc1cnc[nH]1)C(=O)N[C@@H](Cc1ccccc1)C(=O)N[C@H](C(=O)N[C@@H](CC(=O)O)C(=O)N[C@@H](CO)C(=O)N[C@@H](Cc1ccc(O)cc1)C(=O)N[C@@H](CO)C(=O)N[C@@H](CCCNC(=N)N)C(=O)N[C@@H](Cc1ccc(O)cc1)C(=O)N[C@@H](CCCNC(=N)N)C(=O)N[C@@H](CCCCN)C(=O)N[C@@H](CCC(N)=O)C(=O)N[C@@H](CCSC)C(=O)N[C@@H](C)C(=O)N[C@H](C(=O)N[C@@H](CCCCN)C(=O)N[C@@H](CCCCN)C(=O)N[C@@H](Cc1ccc(O)cc1)C(=O)N[C@@H](CC(C)C)C(=O)N[C@@H](C)C(=O)N[C@@H](C)C(=O)N[C@H](C(=O)N[C@@H](CC(C)C)C(=O)NCC(=O)N[C@@H](CCCCN)C(=O)N[C@@H](CCCNC(=N)N)C(=O)N[C@@H](Cc1ccc(O)cc1)C(=O)N[C@@H](CCCCN)C(=O)N[C@@H](CCC(N)=O)C(=O)N[C@@H](CCCNC(=N)N)C(=O)N[C@H](C(=O)N[C@@H](CCCCN)C(=O)N[C@@H](CC(N)=O)C(=O)N[C@@H](CCCCN)C(N)=O)C(C)C)C(C)C)C(C)C)[C@@H](C)O (H-HADGIFTDSYSRYRKQMAVKKYLAAVLGKRYKQRVKNK-NH2)	7.9			105	5.1
CC[C@H](C)[C@H](NC(=O)CNC(=O)[C@H](CC(=O)O)NC(=O)[C@H](CO)NC(=O)[C@@H](N)Cc1cnc[nH]1)C(=O)N[C@H](Cc1ccccc1)C(=O)N[C@H](C(=O)N[C@@H](CC(=O)O)C(=O)N[C@@H](CO)C(=O)N[C@@H](Cc1ccc(O)cc1)C(=O)N[C@@H](CO)C(=O)N[C@@H](CCCNC(=N)N)C(=O)N[C@@H](Cc1ccc(O)cc1)C(=O)N[C@@H](CCCNC(=N)N)C(=O)N[C@@H](CCCCN)C(=O)N[C@@H](CCC(N)=O)C(=O)N[C@@H](CCSC)C(=O)N[C@@H](C)C(=O)N[C@H](C(=O)N[C@@H](CCCCN)C(=O)N[C@@H](CCCCN)C(=O)N[C@@H](Cc1ccc(O)cc1)C(=O)N[C@@H](CC(C)C)C(=O)N[C@@H](C)C(=O)N[C@@H](C)C(=O)N[C@H](C(=O)N[C@@H](CC(C)C)C(=O)NCC(=O)N[C@@H](CCCCN)C(=O)N[C@@H](CCCNC(=N)N)C(=O)N[C@@H](Cc1ccc(O)cc1)C(=O)N[C@@H](CCCCN)C(=O)N[C@@H](CCC(N)=O)C(=O)N[C@@H](CCCNC(=N)N)C(=O)N[C@H](C(=O)N[C@@H](CCCCN)C(=O)N[C@@H](CC(N)=O)C(=O)N[C@@H](CCCCN)C(N)=O)C(C)C)C(C)C)C(C)C)[C@@H](C)O	951			93.2	1840
